In ChEMBL document CHEMBL1154284, “Antioxidant effects of xanthohumol and functional impact on hepatic ischemia-reperfusion injury” (J Nat Prod, 2009):
Calls of active or inactive are those of the source. The calls are words filed in the database; no cut-off is given here.

Tests used:
[1] = system: HEK293; assay: Antioxidant activity in human HEK293 cells loaded with dihyfrofluresceindiacetate at 1 mM; type: functional
Summary of the method: (§1)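 HEK 293 cells grown to 85–90% confluency, pretreated 2 h with compound (40 μM) or NAC (1 mM); 20 μM dihydrofluorescein diacetate loaded during final 30 min at 37 °C in dark; washed, then 1 mM H2O2 for 20 min. Fluorescence ex 485/em 535 nm versus corresponding controls; mean ± SEM, n = 4.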

[2] = system: HEK293; assay: Antioxidant activity in human HEK293 cells loaded with dihyfrofluresceindiacetate at 40 uM; type: functional; summary of the method: as §1
[3] = system: HEK293; assay: Cytotoxicity against human HEK293 cells upto 10 to 300 uM after 3 hrs by MTT assay; type: cell-based; details: hek293, 3 h
Summary of the method: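 HEK 293 cells near 85–90% confluency exposed 3 h to 10–300 μM; MTT added, 1 h at 37 °C; formazan dissolved in DMSO and absorbance read at 550 nm.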

[4] = system: Liver; assay: Inhibition of ischemic and reperfusion-induced oxidative stress in Sprague-Dawley rat hepatic tissue at 26.6 mM before ischemic period assessed as decrease in 8-isoprostane level; type: functional, tissue-based; details: 2.26 mM, in the assay text read “2.26 mM” for “26.6 mM”
Summary of the method: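 Liver homogenates from perfused rat livers after cold ischemia/reperfusion; 8-isoprostane by competitive EIA with acetylcholinesterase conjugate, absorbance 412 nm; percent of untreated controls.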

[5] = system: Liver; assay: Effect on ischemic and reperfusion-induced injury in Sprague-Dawley rat hepatic tissue at 2.26 mM before ischemic period assessed as LDH level; type: functional, tissue-based; details: Sprague-Dawely
Summary of the method: (§2)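 Male Sprague–Dawley rats (200–240 g) livers perfused with Krebs–Henseleit buffer pH 7.4, 37 °C; 2.26 mM compound or solvent injected via portal vein before 6 h cold ischemia at 4 °C; reperfused 150 min at 37 °C. Perfusate ALT, AST, LDH measured over time on clinical analyzer at 37 °C; mean ± SEM, n = 3.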

[6] = species on record: Rattus norvegicus; assay: Inhibition of ischemia-reperfusion-induced NF-kappaB binding activity in Sprague-Dawley rat liver at 2.26 mM treated prior to ischemic reperfusion by EMSA
[7] = system: Liver; assay: Inhibition of ischemic and reperfusion-induced SOD activity in Sprague-Dawley rat hepatic tissue at 26.6 mM before ischemic period by pyragallol method; type: functional, tissue-based; details: 2.26 mM, in the assay text read “2.26 mM” for “26.6 mM”
Summary of the method: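 Perfused rat livers (portal-vein pretreatment before 6 h cold ischemia, 150 min reperfusion). Tissue SOD activity by pyrogallol autoxidation method (one unit inhibits autoxidation 50%), normalized to Bradford protein, expressed as percent of untreated controls; mean ± SEM, n = 3.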

[8] = target: T1, Caspase-3 (Rattus norvegicus) (UniProt P55213); assay: Induction of caspase 3 in Sprague-Dawley rat ischemic-reperfused hepatic tissue assessed as generation of free fluorescent 7-amino-4-trifluoro-methylcoumarin at 2.26 mM treated before ischemic period
T1 sequence (whole entry): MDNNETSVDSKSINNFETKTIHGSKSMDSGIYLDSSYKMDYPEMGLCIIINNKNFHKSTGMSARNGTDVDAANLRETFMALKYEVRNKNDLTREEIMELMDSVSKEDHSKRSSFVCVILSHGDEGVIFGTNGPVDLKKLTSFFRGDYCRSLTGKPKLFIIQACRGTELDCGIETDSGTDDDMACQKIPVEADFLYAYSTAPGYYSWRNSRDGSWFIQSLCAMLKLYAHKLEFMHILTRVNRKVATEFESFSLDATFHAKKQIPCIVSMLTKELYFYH
Summary of the method: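 Isolated perfused rat livers (2.26 mM or solvent into portal vein, 6 h 4 °C cold ischemia, 150 min reperfusion). Tissue extracts incubated with Ac-DEVD-AFC; AFC fluorescence ex 385/em 505 nm; untreated livers set as 1; mean ± SEM, n = 3.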

[9] = target: Bcl-2-like protein 1 (Rattus norvegicus) (UniProt P53563); assay: Reduction of Bcl-xl level in Sprague-Dawley rat ischemic-reperfused hepatic tissue at 2.26 mM treated before ischemic period by Western blot analysis; type: functional
Summary of the method: (§3)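 Rat livers given 2.26 mM or solvent via portal vein before 6 h cold ischemia and 150 min reperfusion. Western blot with antibodies to Bcl-xl or phospho-Akt (Ser-473, Thr-308), overnight at 4 °C, HRP secondary; β-actin loading control; densitometry; untreated livers as control; n = 3.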

[10] = target: RAC-alpha serine/threonine-protein kinase (Rattus norvegicus) (UniProt P47196); assay: Inhibition of AKt phosphorylation in Sprague-Dawley rat ischemic reperfusion treated hepatic tissue at 2.26 mM before ischemic period by Western blot analysis; summary of the method: as §3
[11] = Inhibition of TNF-alpha-induced NF-kappaB activation expressed in human HEK293 cells preincubated for 2 hrs before TNFalpha challenge by leuciferase reporter gene assay; type: cell-based
Summary of the method: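 HEK 293 cells transiently transfected (Ca2+-phosphate) with NF-κB-driven firefly luciferase plasmid, replated 1×10^5 cells/well, grown 16 h; preincubated 2 h with 5–60 μM, then 1 ng/mL TNF-α for 6 h; PDTC 50 μM positive control. Lysate luciferase read; solvent-treated = 100%; mean ± SEM, n = 3.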

[12] = system: Liver; assay: Inhibition of ischemic and reperfusion-induced of GSH activity in Sprague-Dawley rat hepatic tissue at 26.6 mM before ischemic period by DTNB reduction assay; type: functional, tissue-based; details: 2.26 mM, in the assay text read “2.26 mM” for “26.6 mM”
Summary of the method: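 Total glutathione in liver homogenate from perfused rat livers after cold ischemia/reperfusion, measured colorimetrically via DTNB reduction at 405 nm; normalized to Bradford protein; percent of untreated controls.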

[13] = Antioxidant activity assessed as superoxide radical anion scavenging activity after 100 secs by xanthine/xanthine oxidase method; type: functional
Summary of the method: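 Cell-free chemiluminescence: 1 mM xanthine with test solution (5–80 μM), reaction started by injecting 1 mM luminol and 0.5 U/mL xanthine oxidase (stock concentrations). Light read for 100 s at 37 °C; output as RLU or area under the curve, relative to solvent control (100%); n = 9.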

[14] = system: Liver; assay: Effect on ischemic and reperfusion-induced injury in Sprague-Dawley rat hepatic tissue at 2.26 mM before ischemic period assessed as ALT level; type: functional, tissue-based; details: Sprague-Dawely; summary of the method: as §2
[15] = system: Liver; assay: Effect on ischemic and reperfusion-induced injury in Sprague-Dawley rat hepatic tissue at 2.26 mM before ischemic period assessed as AST level; type: functional, tissue-based; details: Sprague-Dawely; summary of the method: as §2

Chain of RAC-alpha serine/threonine-protein kinase (Rattus norvegicus) (P47196 whole entry, the tested form may be a part): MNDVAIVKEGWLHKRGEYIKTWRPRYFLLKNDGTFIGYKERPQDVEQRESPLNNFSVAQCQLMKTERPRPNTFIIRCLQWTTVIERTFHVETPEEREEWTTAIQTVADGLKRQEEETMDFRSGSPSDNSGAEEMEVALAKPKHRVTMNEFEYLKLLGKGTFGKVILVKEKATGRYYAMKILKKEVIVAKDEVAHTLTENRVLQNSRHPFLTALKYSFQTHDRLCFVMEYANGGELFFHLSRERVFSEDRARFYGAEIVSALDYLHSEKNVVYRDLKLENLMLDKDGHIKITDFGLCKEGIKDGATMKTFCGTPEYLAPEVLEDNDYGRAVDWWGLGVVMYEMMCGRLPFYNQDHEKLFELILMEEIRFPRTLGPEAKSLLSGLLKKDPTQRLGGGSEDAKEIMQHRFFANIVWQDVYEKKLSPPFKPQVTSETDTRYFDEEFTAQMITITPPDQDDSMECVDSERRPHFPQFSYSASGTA
Chain of Bcl-2-like protein 1 (Rattus norvegicus) (P53563 whole entry, the tested form may be a part): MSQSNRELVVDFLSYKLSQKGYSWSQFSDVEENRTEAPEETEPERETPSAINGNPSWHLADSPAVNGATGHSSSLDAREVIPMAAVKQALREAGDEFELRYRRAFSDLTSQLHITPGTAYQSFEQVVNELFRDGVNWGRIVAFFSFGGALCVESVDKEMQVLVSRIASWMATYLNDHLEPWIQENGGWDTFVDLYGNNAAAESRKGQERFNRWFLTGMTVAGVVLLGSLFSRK

inhibition [6]: Active | Activity [8]: Active | Activity [9]: Active | inhibition [10]: Active | IC50 [11]: 35 µM | IC50 [13]: 15 µM
SMILES: COc1cc(O)c(CC=C(C)C)c(O)c1C(=O)/C=C/c1ccc(O)cc1 [XANTHOHUMOL]
Activity [1]: 46.2% | Activity [2]: 71.9% | Activity [3]: Non-toxic | inhibition [4]: Active | Activity [5]: inactive | inhibition [7]: Active | inhibition [12]: Active | Activity [14]: inactive | Activity [15]: inactive
